Converted amounts (≈) assume the structure as drawn. The source made the active and inactive calls. The rule behind the calls is not given here.
Assays:
Staphylococcus aureus [1] = test: Antibacterial activity against methicillin-resistant Staphylococcus aureus USA300 JE2 at 10 ug after 24 hrs by Kirby Bauer method; type: functional; details: USA300 JE2, 24 h, read-out: DIZ
Outline: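 Disc diffusion reference, streptomycin 10 µg. 0.5 McFarland inoculum spread on Mueller Hinton agar with 6 mm discs. Incubated at 37 °C and inhibition zone diameter measured after 24 h.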

Staphylococcus aureus [2] = test: Antibacterial activity against methicillin-resistant Staphylococcus aureus USA300 JE2 after 24 hrs by broth microdilution method; type: functional; details: USA300 JE2, 24 h
Outline: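 Broth microdilution. Test material taken from a 1 mg/mL DMSO stock and serially diluted 2-fold in Mueller Hinton broth containing 5% DMSO. Wells inoculated with a direct colony suspension at 0.5 McFarland, then incubated statically at 37 °C for 24 h. MIC is the lowest concentration with no growth, read by eye and by OD600. Vancomycin and gentamicin as positive controls. Run in triplicate.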

Escherichia coli [3] = test: Antibacterial activity against Escherichia coli K-12 after 24 hrs by broth microdilution method; type: functional
Outline: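 Broth microdilution per ASM Clinical Microbiology Procedures Handbook (3rd ed.); 1 mg/mL DMSO stock serially 2-fold diluted in Mueller Hinton broth with 5% DMSO; inoculum from direct colony suspension at 0.5 McFarland; static incubation 37 °C, 24 h. MIC = lowest concentration without visible growth (eye and OD600). Vancomycin and gentamicin positive controls, medium negative control; triplicate.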

Staphylococcus aureus [4] = test: Induction of biofilm dispersion of methicillin-resistant Staphylococcus aureus USA300 JE2 at MIC after 24 hrs by crystal violet staining-based assay relative to control; type: functional
Outline: (§1)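 Preformed-biofilm dispersion. Gelatin-coated wells seeded with 1 × 10^6 CFU/mL in TSB with 0.5% glucose and grown 24 h at 37 °C. Medium replaced with 2-fold dilutions in fresh TSB with 0.5% glucose, then a further 24 h at 37 °C. Biofilm fixed with methanol, stained with 0.1% crystal violet, dissolved in methanol:acetic acid:water 4:1:5 and read at OD540.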

Staphylococcus aureus [5] = test: Induction of biofilm dispersion of methicillin-resistant Staphylococcus aureus USA300 JE2 at 2 times MIC after 24 hrs by crystal violet staining-based assay relative to control; type: functional; outline: as §1
Staphylococcus aureus [6] = test: Inhibition of biofilm formation of methicillin-resistant Staphylococcus aureus USA300 JE2 at MIC after 24 hrs by crystal violet staining-based assay relative to control; type: functional
Outline: (§2)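 Biofilm formation inhibition. Gelatin-coated wells received 2-fold dilutions in TSB with 0.5% glucose plus cells at 2 × 10^6 CFU/mL from fresh culture. Incubated at 37 °C for 24 h. Wells gently rinsed, stained with 0.1% crystal violet for 10 min, destained in methanol:acetic acid:water 4:1:5 and read at OD540.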

Staphylococcus aureus [7] = test: Bacteriostatic activity against methicillin-resistant Staphylococcus aureus USA300 JE2 at 3 times MIC after 1 to 24 hrs by time killing assay; type: functional, organism-based
Outline: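 Time-kill. Culture grown in Mueller Hinton broth at 37 °C for 6 h, adjusted to about 7.5 × 10^6 CFU/mL and exposed to 3 × MIC at 37 °C. Samples taken at 0, 1, 2, 3, 4, 6 and 24 h, serially diluted 10-fold in 0.9% saline and plated on Mueller Hinton agar for 24 h at 37 °C. Colonies counted and plotted as log CFU/mL. Triplicate.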

Staphylococcus aureus [8] = test: Antibacterial activity against methicillin-resistant Staphylococcus aureus USA300 JE2 at 10 times MIC after 24 hrs by Kirby Bauer method; type: functional
Outline: (§3)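 Mutant-resistance disc assay. Culture grown in Mueller Hinton broth for 4 h, diluted to 1.5 × 10^8 CFU/mL (0.5 McFarland) and spread on Mueller Hinton agar. 6 mm paper discs loaded with compound in DMSO at 10 × MIC. Plates at 37 °C. Inhibition zone diameter read at 24 h. Plates then kept 6 days and checked for colonies growing inside the zone.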

Staphylococcus aureus [9] = test: Antibacterial activity against methicillin-resistant Staphylococcus aureus USA300 JE2 at 10 times MIC after 6 days by Kirby Bauer method; type: functional, organism-based; outline: as §3
Staphylococcus aureus [10] = test: Induction of membrane damage of methicillin-resistant Staphylococcus aureus USA300 JE2 at MIC after 18 hrs by propidium iodide staining-based flow cytometric method; type: functional, organism-based
Outline: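 Flow cytometry membrane-permeability assay. […] Propidium iodide stock at 1 mg/mL added, held 15–20 min in the dark, then cells washed three times and resuspended in PBS. Controls: PI-stained untreated cells and cells treated with 70% ethanol.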

Staphylococcus aureus [11] = test: Induction of membrane damage of methicillin-resistant Staphylococcus aureus USA300 JE2 at 2 times MIC after 18 hrs by transmission electron microscopic method; type: functional, organism-based
Outline: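 TEM. […] Cells washed three times in PBS, then fixed in 2% glutaraldehyde with 2% paraformaldehyde in 0.1 M phosphate buffer.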

Escherichia coli [12] = test: Induction of membrane damage of Escherichia coli K-12 at 2 times MIC after 18 hrs by transmission electron microscopic method; type: functional, organism-based
[13] = Cytotoxicity against HCEC after 24 hrs by MTT assay; set-up: species or system Homo sapiens
Outline: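 HCEC cells grown in HCEC medium at 37 °C in a hypoxia chamber, seeded 6000 cells/well, left 24 h, then exposed 24 h to 200, 100, 50, 25, 12.5, 6.25 or 0 (vehicle) µg/mL. MTT added from a 2 mg/mL stock for 2 h, formazan dissolved in DMSO, absorbance read at 570 nm.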

Galleria mellonella = test: Toxicity in Galleria mellonella larvae assessed as decrease in survival at 0.5 times MIC after 96 hrs; type: organism-based; details: in vivo
[14] = Metabolic stability in human liver S9 fraction at 1 uM after 5 to 60 mins by LC-MS/MS method; type: ADME, subcellular; details: s9, 1 µM
Outline: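 Compounds incubated with human liver S9 fraction, covering phase I and phase II enzymes; depletion followed over incubation time as percent remaining. Mean ± S.D., n = 3.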

[15] = Stability in simulated gastric fluid at pH1.2 at 1 uM after 2 hrs by LC-MS/MS method; type: ADME; details: simulated gi fluid, pH 1.2, 2 h
Outline: (§4)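 Stability tested in simulated gastric fluid (pH 1.2), simulated intestinal fluid (pH 6.8) and 50 mM tris buffer (pH 7.4) using literature protocols.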

[16] = Stability in simulated intestinal fluid at pH 6.8 at 1 uM after 2 hrs by LC-MS/MS method; type: ADME; details: simulated gi fluid, pH 6.8, 2 h; outline: as §4
[17] = Stability in tris buffer at pH 7.4 at 1 uM after 2 hrs by LC-MS/MS method; type: physicochemical; details: pH 7.4, 2 h; outline: as §4
Staphylococcus aureus [18] = test: Induction of biofilm dispersion of methicillin-resistant Staphylococcus aureus USA300 JE2 at 1 to 32 ug/ml after 24 hrs by crystal violet staining-based assay relative to control; type: functional, organism-based; outline: as §1
Staphylococcus aureus [19] = test: Inhibition of biofilm formation of methicillin-resistant Staphylococcus aureus USA300 JE2 at 8 times MIC after 24 hrs by crystal violet staining-based assay relative to control; type: functional; outline: as §2
[20] = Toxicity in Galleria mellonella larvae assessed as survival at 3 ug/ml after 96 hrs relative to control; type: organism-based; details: in vivo

| Compound | MIC (Staphylococcus aureus [2]) | MIC (Escherichia coli [3]; K-12, 24 h) | also measured |
| --- | --- | --- | --- |
| CN[C@@H]1[C@H](O[C@H]2[C@H](O[C@H]3[C@H](O)[C@@H](O)[C@H](N=C(N)N)[C@@H](O)[C@@H]3N=C(N)N)O[C@@H](C)[C@]2(O)C=O)O[C@@H](CO)[C@H](O)[C@H]1O [STREPTOMYCIN] | – | – | zone of inhibition at 10 µg/disc (Staphylococcus aureus [1]): 18 mm |
| COC(=O)c1cccc2nc3c(Cl)ccc(Cl)c3nc12 | 128 µg/mL (≈ 417 µM) | 64 µg/mL (≈ 208 µM) | – |
| COc1ccc(Br)c2nc3c(C(=O)NC#N)cccc3nc12 | 256 µg/mL (≈ 717 µM) | 32 µg/mL (≈ 89.6 µM) | – |
| CS(=O)(=O)NC(=O)c1cccc2nc3ccccc3nc12 | 128 µg/mL (≈ 425 µM) | 128 µg/mL (≈ 425 µM) | – |
| N#CNC(=O)c1cccc2nc3cccc(Cl)c3nc12 | 128 µg/mL (≈ 453 µM) | 128 µg/mL (≈ 453 µM) | – |
| CS(=O)(=O)NC(=O)c1cccc2nc3c(Cl)ccc(Cl)c3nc12 | 16 µg/mL (≈ 43.2 µM) | 64 µg/mL (≈ 173 µM) | Activity (Staphylococcus aureus [4]): 42%; Activity (Staphylococcus aureus [5]): 61%; inhibition (INH) (Staphylococcus aureus [6]): 82%; Activity (Staphylococcus aureus [7]): Active; diameter of the inhibition zone (DIZ) (Staphylococcus aureus [8]): 19 mm; Activity (Staphylococcus aureus [9]): Active; Activity (Staphylococcus aureus [10]): inactive; Activity (Staphylococcus aureus [11]): inactive; Activity (Escherichia coli [12]): inactive; IC50 [13]: 208 µM; Activity (Galleria mellonella): Non-Toxic; Stability [14]: Stable; Stability [15]: Stable; Stability [16]: Stable; Stability [17]: Stable |
| CS(=O)(=O)NC(=O)c1cccc2nc3cccc(F)c3nc12 | 64 µg/mL (≈ 200 µM) | 128 µg/mL (≈ 401 µM) | – |
| NC(=O)c1cccc2nc3c(Cl)ccc(Cl)c3nc12 | 128 µg/mL (≈ 438 µM) | 32 µg/mL (≈ 110 µM) | – |
| Cc1cccc2nc3cccc(C(=O)NS(C)(=O)=O)c3nc12 | 32 µg/mL (≈ 101 µM) | 32 µg/mL (≈ 101 µM) | Activity (Staphylococcus aureus [9]): Active |
| COc1cc(Br)c2nc3c(C(=O)O)cccc3nc2c1 | 64 µg/mL (≈ 192 µM) | 256 µg/mL (≈ 768 µM) | – |
| CC(C)(C)[Si](C)(C)ON | – | – | diameter of the inhibition zone (DIZ) (Staphylococcus aureus [8]): 11 mm; Activity (Staphylococcus aureus [9]): Active |
| COc1ccc(Br)c2nc3c(C(=O)O)cccc3nc12 | 128 µg/mL (≈ 384 µM) | 64 µg/mL (≈ 192 µM) | – |
| COC(=O)c1cccc2nc3cc(Br)cc(OC)c3nc12 | 128 µg/mL (≈ 369 µM) | 128 µg/mL (≈ 369 µM) | – |
| COc1ccc(Br)c2nc3c(C(=O)NS(C)(=O)=O)cccc3nc12 | 128 µg/mL (≈ 312 µM) | 64 µg/mL (≈ 156 µM) | – |
| CS(=O)(=O)NC(=O)c1cccc2nc3cccc(Cl)c3nc12 | 2 µg/mL (≈ 5.96 µM) | 128 µg/mL (≈ 381 µM) | Activity (Staphylococcus aureus [18]): inactive; inhibition (INH) (Staphylococcus aureus [19]): 90%; diameter of the inhibition zone (DIZ) (Staphylococcus aureus [8]): 16 mm; Activity (Staphylococcus aureus [9]): Active; Activity (Staphylococcus aureus [10]): inactive; Activity (Staphylococcus aureus [11]): inactive; Activity (Escherichia coli [12]): inactive; survival at 96 h [20]: 70%; Stability [14]: Stable; Stability [15]: Stable; Stability [16]: Stable; Stability [17]: Stable |
| COC(=O)c1cccc2nc3cc(OC)cc(Br)c3nc12 | 128 µg/mL (≈ 369 µM) | 128 µg/mL (≈ 369 µM) | – |
| NC(=O)c1cccc2nc3cccc(Cl)c3nc12 | > 256 µg/mL | 128 µg/mL (≈ 497 µM) | – |
| COC(=O)c1cccc2nc3cc(OC)ccc3nc12 | 128 µg/mL (≈ 477 µM) | 64 µg/mL (≈ 239 µM) | – |
| CN(C(=O)c1cccc2nc3cccc(Cl)c3nc12)S(C)(=O)=O | > 256 µg/mL | 64 µg/mL (≈ 183 µM) | – |
| COc1ccc2nc3c(C(=O)O)cccc3nc2c1 | 256 µg/mL (≈ 1010 µM) | 64 µg/mL (≈ 252 µM) | – |
| O=C(O)c1cccc2nc3c(Cl)ccc(Cl)c3nc12 | 64 µg/mL (≈ 218 µM) | 128 µg/mL (≈ 437 µM) | – |
| N#CNC(=O)c1cccc2nc3cccc(F)c3nc12 | 128 µg/mL (≈ 481 µM) | 128 µg/mL (≈ 481 µM) | – |
| O=C(NO)c1cccc2nc3cccc(Cl)c3nc12 | 32 µg/mL (≈ 117 µM) | 128 µg/mL (≈ 468 µM) | – |
| COC(=O)c1cccc2nc3cccc(OC)c3nc12 | 128 µg/mL (≈ 477 µM) | 128 µg/mL (≈ 477 µM) | – |
| COc1ccc(OC)c2nc3c(C(=O)O)cccc3nc12 | 64 µg/mL (≈ 225 µM) | 64 µg/mL (≈ 225 µM) | – |
| O=C(Nc1nnn[nH]1)c1cccc2nc3cccc(Cl)c3nc12 | 32 µg/mL (≈ 98.2 µM) | 128 µg/mL (≈ 393 µM) | – |
| GENTAMICIN | – | – | MIC (Escherichia coli [3]): 0.25 µg/mL |
| COc1cc(Br)cc2nc3cccc(C(=O)O)c3nc12 | 128 µg/mL (≈ 384 µM) | 128 µg/mL (≈ 384 µM) | – |
| CN(C(=O)c1cccc2nc3ccccc3nc12)S(C)(=O)=O | 256 µg/mL (≈ 812 µM) | 128 µg/mL (≈ 406 µM) | – |
| N#Cc1cccc2nc3cccc(Cl)c3nc12 | > 256 µg/mL | 64 µg/mL (≈ 267 µM) | – |
